From ChEMBL document CHEMBL4513216, “Probing the Open Global Health Chemical Diversity Library for Multistage-Active Starting Points for Next-Generation Antimalarials” (ACS Infect Dis, 2020)

experiment: Toxicity liver stage against HepG2, at 10uM; type: cell-based; parameters: test concentration 10 uM, cell line HepG2-A16-CD81EGFP; details: human, HepG2-A16-CD81EGFP cells; read-out: INHIBITION
Outline: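 Uninfected HepG2-A16-CD81EGFP cells, 3 × 10^3 per well, 1536-well, plated on prespotted compound at 10 μM final, parasite-free screening media added to match infected plates; puromycin 10 μM positive, DMSO 0.5% negative; run in parallel with 48 h PbLuc assay at 37 °C, 5% CO2; viability by CellTiter-Glo luminescence, normalized to controls.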

| SMILES | cytotoxicity at 10 µM |
| --- | --- |
| Cc1n[nH]c(C)c1NC(=O)CN1CCOC(Cn2cccn2)C1 (configuration not stated) | -2.82% |
| CCc1ccc2nc(C)cc(C(=O)N3C[C@H]4CCC[C@@]4(CO)C3)c2c1 | -2.37% |
| CN1CCN([C@H]2CCN(C(=O)c3cc(Cl)cn3C)C[C@H]2CCCO)CC1 | 0.174% |
| COc1cccc2cc(CNC(=O)N3CCC(N4CCCC4)C3)oc12 (configuration not stated) | -2.69% |
| O=C(CCn1cc(Cl)cn1)N1CCCC(O)(CO)CC1 (configuration not stated) | -145% |
| CCCn1nc(C)c(CN(CCN(C)C)Cc2ccccn2)c1C | -0.641% |
| COc1ccc(CN2CCn3cc(Cn4cccn4)nc3C2)cc1 | 13.4% |
| Cc1cc(C)nc(NCc2nnc3n2CCCCC3)n1 | -10.6% |
| Cc1sc2nc(CCN)nc(N(C)CCCC3CCCO3)c2c1C (configuration not stated) | -6.01% |
| Cc1ccc(Nc2nccc(C3CCN(CC(N)=O)C3)n2)nc1 (configuration not stated) | -16.7% |
| O=S(=O)(NCCNc1ccc(-n2cccc2)nn1)c1ccccc1 | -0.426% |
| O=C(O)CCc1cc2n(n1)CCN(Cc1cnc(N3CCCC3)nc1)C2 | -1.89% |
| Cc1cccc(CN2CC[C@@H]3O[C@@H](C(=O)N4CCN(C)CC4)C[C@@H]32)n1 | 1.04% |
| CO[C@@H]1CCN(C(=O)Cc2ccsc2)[C@H]1Cc1cccnc1 | 6.9% |
| CCn1nc(C(C)C)cc1C(=O)N1CCOc2ccc(OC)cc21 | 9.27% |
| COc1ccc(C(CNC(=O)c2c(C)noc2C)N(C)C)cc1 (configuration not stated) | -13.1% |
| CCN(Cc1ccc2cccc(O)c2n1)CC1CCCO1 (configuration not stated) | -4.02% |
| COc1ccccc1OCCC(=O)N1CCCCC1c1nccs1 (configuration not stated) | -15.7% |
| Cc1cccnc1CN1CCN(C(=O)CCn2ccccc2=O)CC1 | 3.34% |
| c1ccc(C(NCc2nnc(-c3ccco3)o2)C2CCC2)cc1 (configuration not stated) | -48.7% |
| COc1cccc(CNCCc2cc(F)cc3c2OCOC3)c1OC | 4.32% |
| CCc1ncc(C(=O)N2CCC(Nc3ccc(C)nn3)CC2)s1 | -7.94% |
| CS(=O)(=O)N(Cc1ccon1)c1cccc(Br)c1 | 7.57% |

| SMILES | cytotoxicity at 10 µM |
| --- | --- |
| COc1cccc(-n2c(C)cc(C(=O)NC(C)(C)C(N)=O)c2C)c1 | -2% |
| CO[C@@H]1CCN(Cc2ccccn2)[C@@H]2CN(Cc3ccco3)C[C@@H]21 | 6.73% |
| CC(C)N1CCC(Cc2cc(-c3cc(F)ccc3C(=O)O)ncn2)C1 (configuration not stated) | 7.49% |
| Cc1occc1C(=O)N1CCCC1c1ccc(C(=O)N2CCOCC2)s1 (configuration not stated) | -143% |
| Cc1ccccc1OCCC(=O)N1CCCC(n2cncn2)C1 (configuration not stated) | -17.6% |
| CS(=O)(=O)N1CCC(NC(=O)COc2cccc(Cl)c2)CC1 | -5.59% |
| Cc1ccc(OCCC(=O)NC2CCc3nccn3C2)cc1 (configuration not stated) | -8.15% |
| CCOCc1cncc2c1CCN(S(=O)(=O)c1ccccc1)C2 | 14.6% |
| Cn1c(Cn2ccnc2)nnc1C1CCCN(C2CCCCC2)C1 (configuration not stated) | -13.2% |
| CCn1cnnc1C1CCN(C(=O)c2cnc3ccccc3n2)CC1 | -8.59% |
| O=S(=O)(Cc1cccc(Cl)c1)CC(O)Cn1cccn1 (configuration not stated) | -12.5% |
| Cc1ccsc1CN1CCc2nc3ccsc3c(=O)n2CC1 | 8.52% |
| COc1ccccc1OC1CCN(C(=O)c2cccc(O)c2C)CC1 | 12.5% |
| c1cc(-c2ccc(CN3CCC4(CCNCC4)CC3)s2)[nH]n1 | -166% |
| CC(C)n1nc2c(cc1=O)CN(c1ncnc3sccc13)CC2 | 49.7% |
| Cc1cccc(CN2CC[C@@H]3[C@@H]2CCN3C(=O)c2cc(C)oc2C)n1 | -4.42% |
| CC(C)CN1CCN(C(=O)c2ccncc2F)Cc2cccnc21 | 1.71% |
| O=C(CCc1ccc(O)cc1)N1CCC(Cc2ccc(CO)cc2)C1 (configuration not stated) | 14.8% |
| CC1(C)CC(CN2CCC3(CCC(=O)N(CCO)C3)CC2)CCO1 (configuration not stated) | 18% |
| CC(CNC(=O)N1CCC(CO)CC1)Cc1cccs1 (configuration not stated) | -8.52% |
| CC(C)C(N)C1=NC(=C2N=CN=N2)NO1 (configuration not stated) | 8.86% |
| O=C(c1ccc2c(c1)CCCC2)N1CCCC(n2cncn2)C1 (configuration not stated) | -8.51% |
| CCc1nsc(N2CCCN(CC(=O)N(C)C3CC3)CC2)n1 | -9.43% |

| SMILES | cytotoxicity at 10 µM |
| --- | --- |
| c1cc(NCc2ccncc2)nc(C2CCCN2)c1 (configuration not stated) | -2.55% |
| CC(C)(C(=O)NCCS(N)(=O)=O)c1cccc(Br)c1 | -8.35% |
| CC(=O)Nc1nc(C(=O)NCc2ccnc(N3CCCC3)c2)cs1 | -1.94% |
| CC(C)(C)c1nc(CN2CCC(N3CCCCC3)CC2)no1 | -0.48% |
| O=C(Nc1cccnc1)Nc1ccn(CC(F)F)n1 | -4.63% |
| O=c1c2cccnc2ccn1Cc1nccn1C1CC1 | -4.87% |
| Cn1cnnc1C1CCCN(C(=O)c2ccccc2Cl)C1 (configuration not stated) | 3.59% |
| Cc1nnc(NC(=O)CN2CCCC(Cn3cncn3)C2)s1 (configuration not stated) | 1.71% |
| CC(=O)NCc1cncc(C2CCCN2C2CCOCC2)n1 (configuration not stated) | 2.15% |
| O=C1N[C@@H]2CCN(C(=O)C3CC3)[C@@H]2C(=O)N1c1ccc(F)cc1 | -1.8% |
| CCS(=O)(=O)NCCNc1c(C#N)cnc2c(F)cc(F)cc12 | 16.2% |
| OC(CNCc1nnc2ccccn12)c1ccc2c(c1)OCO2 (configuration not stated) | 5.79% |
| COc1ccc2c(c1)OCC(Cc1cc(N3CCCC3)cnn1)C2 (configuration not stated) | -18.1% |
| Cn1c(C(F)(F)F)nn(CCNC(=O)c2nc3ccccc3s2)c1=O | 1.79% |
| CCNc1ncc(C(=O)NCc2csc(-c3cnccn3)n2)cn1 | 0.185% |
| c1cc(OCc2ccc3c(c2)OCCO3)ccc1CNC1CC1 | -0.73% |
| CC(C)(C)NC(=O)c1ccccc1NC(=O)c1ccncc1 | -10.3% |
| CCc1nc(CC(=O)N2CCCC2c2c(C)nn(C)c2OC)cs1 (configuration not stated) | -2.17% |
| O=c1c(Cc2ccccc2)c(O)ccn1CCc1ccccc1 | 10.3% |
| Cc1cc(N(C)C)nc(C2(C)CCCN2CC(N)=O)n1 (configuration not stated) | -2.8% |
| Cn1cccc1C(=O)N1CC[C@H]2[C@H](CO[C@H]2CNS(C)(=O)=O)C1 | -2.94% |
| c1ccc(CN2CCC(NCCSc3cnn[nH]3)CC2)cc1 | -5.16% |
| Cc1nnc(NCCn2nc(C)c(Cl)c2C)o1 | 1.91% |

| SMILES | cytotoxicity at 10 µM |
| --- | --- |
| C=C(C)COc1cccc(C(=O)NCCCc2nnn[nH]2)c1 | -0.531% |
| O=C(NCC1COCc2c(-c3ccncc3)nnn2C1)[C@H]1CCCO1 (some centres not stated) | 1.9% |
| Cc1nc(C(=O)N(CC2CCCO2)c2ccncc2)cs1 (configuration not stated) | -7.3% |
| CC(=O)N(Cc1ncc(C)o1)C1CCN(Cc2ccon2)C1 (configuration not stated) | -9.03% |
| COCc1cc(NCCc2ccccn2)n2nccc2n1 | -0.464% |
| Cc1cc(F)ccc1S(=O)(=O)N(C)CC(N)=O | 1.38% |
| CC(C)Oc1ncnc2c1CCN(Cc1ccco1)CC2 | 8.49% |
| Cc1ccc(C(=O)NCC(O)c2cnn(C)c2)c(Br)c1 (configuration not stated) | -6.53% |
| Cn1cc(S(=O)(=O)NCC(C)(O)c2ccsc2)cn1 (configuration not stated) | 22.1% |
| Cc1ccc(CSc2nc(N)cc(NCCC(=O)N3CCCC3)n2)cc1 | 1.87% |
| CC(CNC(=O)c1ccc(Cl)cc1F)N1CCCC1 (configuration not stated) | -3.85% |
| Cc1cn2c(n1)CCC(NC(=O)CCOc1cccc(F)c1)C2 (configuration not stated) | -3.42% |
| COc1ccc(-c2noc(C3CCS(=O)(=O)C3)n2)cc1OC (configuration not stated) | 5.4% |
| CC1CN(C(=O)C2(c3cccc(F)c3)CCOCC2)CCO1 (configuration not stated) | 4.89% |
| Cc1ccc(CNC(=O)C2CCN(C(=O)c3ccco3)CC2)n1C | 2.46% |
| CC(=O)N1CCCC2(CN(Cc3ccccc3C(F)(F)F)CCO2)C1 (configuration not stated) | 7.28% |
| O=C(NCCn1nc(-n2cncn2)ccc1=O)c1ccsc1 | 1.99% |
| O=C1CCC(C(=O)NCCOc2ccccc2-c2ccccc2)CN1 (configuration not stated) | 5.47% |
| Cc1nc(C2CCCN2CC(=O)NCCOc2cccc(F)c2)no1 (configuration not stated) | -16.3% |
| CC(C)[C@H]1COC(=O)N1CC(=O)N(C)CCCn1cccn1 | -157% |
| CCCOCC1CCN(C(=O)Cn2cccc(C(F)(F)F)c2=O)C1 (configuration not stated) | -16.3% |
| COc1ccc(CN2CCO[C@@H]3C[C@@H](C(=O)NC(C)C)C[C@H]32)cc1 | 8.31% |
| O=c1c2cccnc2cnn1CC(O)c1cccc(C(F)(F)F)c1 (configuration not stated) | -3.67% |

| SMILES | cytotoxicity at 10 µM |
| --- | --- |
| CC(C)c1cc(N2CCSCC2)n2nccc2n1 | 4.66% |
| O=C(O)c1ccc(=O)n(CC(c2ccc(F)cc2)N2CCCCCC2)c1 (configuration not stated) | 1.31% |
| Cc1nc(COC[C@]23COC[C@H]2CN(Cc2ccoc2)C3)cs1 | -19.2% |
| Cc1ccc(OCC(O)CN2CCC(Cn3cccn3)CC2)cc1 (configuration not stated) | -16% |
| CCCOc1cccc(CNC(=O)CN2CCN(C)CC2C)c1 (configuration not stated) | -7.57% |
| Cc1ccccc1CC(=O)N1CCCn2cncc2C1 | -1.1% |
| CNC(=O)CCc1cc(C)nc(C2CCCN2)n1 (configuration not stated) | 1.77% |
| CC(O)(CN1CCN(CCO)CC1)c1cccc(C(F)(F)F)c1 (configuration not stated) | -17.5% |
| c1ccc(CN2C[C@@H]3CC[C@H]2CN(Cc2nnc(C4CC4)o2)C3)cc1 | -22.4% |
| CN(CC(=O)Nc1cccc(F)c1)Cc1nc(N)nc(N(C)C)n1 | -6.13% |
| CCCN1CCCC2(CCN(c3nccc(OC)n3)C2)C1=O (configuration not stated) | -4.74% |
| O=C(NCC1CCCN(C(=O)NCCc2ccccc2)C1)c1ccco1 (configuration not stated) | -4.66% |
| COC(=O)[C@@H]1Cc2ncn(C)c2CN1S(=O)(=O)c1cccs1 | -6.25% |
| Cn1ccc(-c2cc(C(=O)N3CCOCC3)c3ccccn23)n1 | 7.9% |
| Cc1cccc(N2CCC(NCc3cnc(C4CCC4)s3)CC2)n1 | 6.08% |
| COC(=O)c1ccc(N2CCC(c3ccccc3)CC2)nn1 | -3.59% |
| CC(C)Nc1ccc2nc(C3CCN(C(C)C)CC3)nn2c1 | -20.4% |
| CN(CCCNC(=O)c1ccc(C#N)cc1)CC(F)(F)F | 5.12% |
| O=C(NC1CC1)c1cc(NC(=O)N2CCSCC2)ccc1Cl | -22.5% |
| Cc1ccc(-n2ncc(C(=O)N(C)C3CCN(C)CC3)c2N)cc1C | -8.56% |
